Source: ChEMBL document CHEMBL1212724, “Rapid selection of cyclic peptides that reduce alpha-synuclein toxicity in yeast and animal models” (Nat Chem Biol, 2009)
Calls of active or inactive are those of the source. The calls are words filed in the database; no cut-off is given here. Bridge positions count the residues as written; N and C are the ends. Peptide text beside a SMILES is read from it.

Experiments:
[1] = biological target: Alpha-synuclein (Homo sapiens) (UniProt P37840); assay: Inhibition of alpha-synuclein-mediated dopaminergic neurodegeneration in Caenorhabditis elegans transfected with human alpha-synuclein
Summary of the method: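 Age-synchronized transgenic worms expressing α-syn and GFP from the Pdat-1 promoter in DA neurons, with extrachromosomal mCP arrays; three independent lines per strain. Six anterior DA neurons (4 CEP, 2 ADE) scored at day 7 on 2% agarose pads with 2 mM levamisole, by epifluorescence. An animal with any dendrite, axon or cell body loss counted as degenerating. 30 worms per trial, three trials per line.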

[2] = biological target: Alpha-synuclein (Homo sapiens) (UniProt P37840); assay: Inhibition of alpha-synuclein-mediated toxicity in yeast transfected with human alpha-synuclein by spotting assay
Summary of the method: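 Haploid W303 IntTox strain carrying integrated GAL1-driven human α-syn-YFP, transformed with CP plasmids by lithium acetate heat shock. At least three independent transformants tested. Cells serially diluted and plated on galactose medium to induce α-syn, then growth scored.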

[3] = biological target: Huntingtin (Homo sapiens) (UniProt P42858); assay: Inhibition of huntingtin-mediated toxicity in yeast transfected with human huntingtin by spotting assay
[4] = test system: Saccharomyces cerevisiae; assay: Effect on lacZ expression in yeast after 36 to 48 hrs by Gal1 reporter gene assay; format: functional, organism-based
Summary of the method: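 GAL1::LacZ yeast (freshly integrated) grown on galactose plates; single colonies picked at 36–48 h, washed, normalized to OD600 0.4–0.8. CPRG substrate buffer (100 mM HEPES pH 7.25, 150 mM NaCl, 0.5% SDS, 0.75 mg/mL CPRG) added, shaken 30–120 min at room temperature. Absorbance read at 578 nm and corrected for yeast optical density.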

[5] = biological target: Alpha-synuclein (Homo sapiens) (UniProt P37840); assay: Inhibition of human alpha-synuclein-mediated accumulation of stalled vesicle pools in yeast transfected with human alpha-synuclein after 8 to 12 hrs by electron microscopy

Chain of Huntingtin (Homo sapiens) (P42858 whole entry): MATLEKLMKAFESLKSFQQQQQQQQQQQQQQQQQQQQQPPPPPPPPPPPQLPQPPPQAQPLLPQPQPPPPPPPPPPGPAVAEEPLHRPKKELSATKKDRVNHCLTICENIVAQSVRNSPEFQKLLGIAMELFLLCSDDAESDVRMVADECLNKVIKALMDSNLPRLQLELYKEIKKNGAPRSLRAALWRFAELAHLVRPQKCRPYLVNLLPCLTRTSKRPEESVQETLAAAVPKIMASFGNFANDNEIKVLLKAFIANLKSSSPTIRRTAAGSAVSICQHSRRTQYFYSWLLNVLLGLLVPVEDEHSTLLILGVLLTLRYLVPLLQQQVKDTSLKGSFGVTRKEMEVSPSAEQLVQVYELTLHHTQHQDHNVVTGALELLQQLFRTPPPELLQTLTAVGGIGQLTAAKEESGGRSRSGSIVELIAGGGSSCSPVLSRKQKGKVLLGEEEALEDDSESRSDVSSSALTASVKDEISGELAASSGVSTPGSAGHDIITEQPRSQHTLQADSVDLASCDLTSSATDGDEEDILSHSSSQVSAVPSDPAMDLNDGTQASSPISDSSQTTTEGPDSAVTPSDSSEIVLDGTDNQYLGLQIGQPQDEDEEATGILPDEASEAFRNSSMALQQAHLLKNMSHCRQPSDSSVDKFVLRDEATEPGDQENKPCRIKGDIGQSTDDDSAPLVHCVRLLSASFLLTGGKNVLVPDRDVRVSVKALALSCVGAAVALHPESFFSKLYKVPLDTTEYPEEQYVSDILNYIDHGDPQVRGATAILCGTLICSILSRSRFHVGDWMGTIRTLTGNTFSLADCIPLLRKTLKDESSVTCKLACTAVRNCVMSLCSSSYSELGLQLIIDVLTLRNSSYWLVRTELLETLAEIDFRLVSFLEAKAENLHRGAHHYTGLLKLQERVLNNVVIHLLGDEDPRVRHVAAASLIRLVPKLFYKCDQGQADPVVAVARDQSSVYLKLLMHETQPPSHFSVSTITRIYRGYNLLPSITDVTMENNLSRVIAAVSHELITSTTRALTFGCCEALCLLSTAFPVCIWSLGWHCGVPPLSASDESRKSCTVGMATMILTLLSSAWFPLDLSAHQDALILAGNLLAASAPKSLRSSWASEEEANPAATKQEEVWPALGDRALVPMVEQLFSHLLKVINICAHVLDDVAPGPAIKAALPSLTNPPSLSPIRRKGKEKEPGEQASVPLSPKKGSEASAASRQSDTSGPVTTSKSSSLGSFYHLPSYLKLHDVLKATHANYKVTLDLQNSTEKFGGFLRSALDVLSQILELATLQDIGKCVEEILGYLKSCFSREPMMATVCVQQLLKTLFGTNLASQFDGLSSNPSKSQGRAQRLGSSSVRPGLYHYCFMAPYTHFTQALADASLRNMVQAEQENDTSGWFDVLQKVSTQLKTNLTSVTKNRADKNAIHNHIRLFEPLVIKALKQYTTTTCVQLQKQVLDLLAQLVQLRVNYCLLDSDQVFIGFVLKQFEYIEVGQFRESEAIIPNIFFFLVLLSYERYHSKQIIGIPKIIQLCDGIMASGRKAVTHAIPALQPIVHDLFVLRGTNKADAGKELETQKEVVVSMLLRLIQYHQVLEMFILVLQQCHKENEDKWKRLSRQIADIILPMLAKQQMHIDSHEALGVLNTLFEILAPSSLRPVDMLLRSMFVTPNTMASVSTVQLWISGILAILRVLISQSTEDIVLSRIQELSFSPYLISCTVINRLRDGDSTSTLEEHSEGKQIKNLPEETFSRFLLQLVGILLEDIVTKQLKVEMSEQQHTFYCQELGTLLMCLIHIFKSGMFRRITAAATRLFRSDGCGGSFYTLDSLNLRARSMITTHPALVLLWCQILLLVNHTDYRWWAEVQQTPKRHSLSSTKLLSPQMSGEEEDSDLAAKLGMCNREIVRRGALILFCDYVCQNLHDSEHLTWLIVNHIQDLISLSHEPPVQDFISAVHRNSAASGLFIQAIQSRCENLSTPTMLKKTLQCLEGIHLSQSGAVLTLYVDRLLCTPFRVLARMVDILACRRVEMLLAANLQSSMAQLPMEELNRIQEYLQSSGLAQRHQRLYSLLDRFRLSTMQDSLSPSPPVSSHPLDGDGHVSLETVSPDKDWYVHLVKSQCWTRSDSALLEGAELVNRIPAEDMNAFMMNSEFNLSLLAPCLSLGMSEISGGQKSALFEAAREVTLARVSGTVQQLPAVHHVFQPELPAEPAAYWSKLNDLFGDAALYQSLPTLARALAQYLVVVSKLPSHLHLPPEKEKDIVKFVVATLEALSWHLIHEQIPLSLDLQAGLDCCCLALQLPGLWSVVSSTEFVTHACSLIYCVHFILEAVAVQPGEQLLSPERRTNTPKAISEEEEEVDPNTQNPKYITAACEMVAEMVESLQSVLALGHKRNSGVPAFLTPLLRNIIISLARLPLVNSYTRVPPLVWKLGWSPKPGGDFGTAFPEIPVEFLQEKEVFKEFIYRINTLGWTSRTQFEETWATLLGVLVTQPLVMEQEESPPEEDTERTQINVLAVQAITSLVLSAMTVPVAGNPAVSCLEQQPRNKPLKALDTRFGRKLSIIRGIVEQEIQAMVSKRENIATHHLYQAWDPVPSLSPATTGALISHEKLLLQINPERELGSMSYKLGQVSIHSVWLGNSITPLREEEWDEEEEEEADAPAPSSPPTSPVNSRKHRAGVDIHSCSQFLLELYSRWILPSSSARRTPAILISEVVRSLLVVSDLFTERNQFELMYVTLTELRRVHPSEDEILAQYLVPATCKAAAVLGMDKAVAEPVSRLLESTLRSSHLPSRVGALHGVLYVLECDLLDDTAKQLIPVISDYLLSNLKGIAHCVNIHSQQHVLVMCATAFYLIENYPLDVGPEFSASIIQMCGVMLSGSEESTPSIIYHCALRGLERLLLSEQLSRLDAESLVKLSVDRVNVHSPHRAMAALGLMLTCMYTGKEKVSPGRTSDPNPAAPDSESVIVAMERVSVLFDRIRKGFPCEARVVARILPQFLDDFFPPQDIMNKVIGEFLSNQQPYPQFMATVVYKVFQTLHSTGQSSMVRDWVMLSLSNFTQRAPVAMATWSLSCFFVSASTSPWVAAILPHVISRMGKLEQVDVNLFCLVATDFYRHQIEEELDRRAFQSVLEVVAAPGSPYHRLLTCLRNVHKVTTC

inhibition [1]	Activity [5]	percent of animals without neurodegeneration [1] [%]	SMILES	inhibition [2]	Activity [3]	Activity [4]
inactive			CC(C)C[C@H](NC(=O)[C@H](C)NC(=O)[C@H](C)N)C(=O)N[C@@H](CS)C(=O)N[C@@H](CC(=O)O)C(=O)N1CCC[C@H]1C(=O)N[C@@H](Cc1c[nH]c2ccccc12)C(=O)N[C@@H](Cc1c[nH]c2ccccc12)C(=O)O (H-AALCDPWW-OH)			
inactive			CC(C)[C@H](NC(=O)[C@H](CCCNC(=N)N)NC(=O)[C@@H](NC(=O)[C@H](CO)NC(=O)[C@H](CS)NC(=O)[C@H](Cc1c[nH]c2ccccc12)NC(=O)[C@@H]1CCCN1C(=O)[C@H](C)N)[C@@H](C)O)C(=O)O (H-APWCSTRV-OH)			

The remaining lines, values behind:

SMILES	inhibition [1]	Activity [5]	percent of animals without neurodegeneration [1] [%]	inhibition [2]	Activity [3]	Activity [4]
CC(C)C[C@@H]1NC(=O)[C@H](C)NC(=O)[C@@H](N)CSSC[C@@H](C(=O)N[C@@H](CC(=O)O)C(=O)N2CCC[C@H]2C(=O)N[C@@H](Cc2c[nH]c3ccccc23)C(=O)N[C@@H](Cc2c[nH]c3ccccc23)C(=O)O)NC1=O (H-CALCDPWW-OH; disulfide 1-4)		inactive	24	Active	inactive	inactive
CC(C)[C@H](NC(=O)[C@H](CCCNC(=N)N)NC(=O)[C@H](C)NC(=O)[C@H](CO)NC(=O)[C@@H]1CSSC[C@H](N)C(=O)N2CCC[C@H]2C(=O)N[C@@H](Cc2c[nH]c3ccccc23)C(=O)N1)C(=O)O (H-CPWCSARV-OH; disulfide 1-4)				Active		
CC(C)[C@H](NC(=O)[C@H](CCCNC(=N)N)NC(=O)CNC(=O)[C@H](CO)NC(=O)[C@@H]1CSSC[C@H](N)C(=O)N2CCC[C@H]2C(=O)N[C@@H](Cc2c[nH]c3ccccc23)C(=O)N1)C(=O)O (H-CPWCSGRV-OH; disulfide 1-4)				Active		
CC(C)[C@H](NC(=O)[C@H](CCCNC(=N)N)NC(=O)[C@@H](NC(=O)[C@H](CO)NC(=O)[C@@H]1CSSC[C@H](N)C(=O)N2CCC[C@H]2C(=O)N[C@@H](Cc2c[nH]c3ccccc23)C(=O)N1)[C@@H](C)O)C(=O)O (H-CPWCSTRV-OH; disulfide 1-4)		inactive	26	Active	inactive	inactive
